Rows were chosen to be rich in hits. Some 2.6% of all compounds tested hit in one or more screens of this group.
SENP7 block = inhibitors of human SENP7 protease | recombinant SENP7, Z-RLRGG-aminoluciferin luminescence, 40 min | Q9BQF6 | AID 434973 | inhibition, % at 5 µM | 330,000 compounds, 1.5% hits;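 active = inhibition above about 50% at the single test dose, limit read from the data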;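 note: plate controls were DMSO with enzyme for no effect and no enzyme buffer wells for full effect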
SENP6 block = blocks the human protease SENP6; Q9GZR1; Recombinant SENP6 catalytic domain, aminoluciferin luminescence; inhibition, % at 10 µM; 330,000 compounds, 1.8% hits;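 active = inhibition above about 50% at the single tested dose, limit read from the data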;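 note: plate controls were DMSO wells with enzyme for no effect and DMSO wells lacking enzyme for full effect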
Target sequence (Q9GZR1 628-1112 limits assumed): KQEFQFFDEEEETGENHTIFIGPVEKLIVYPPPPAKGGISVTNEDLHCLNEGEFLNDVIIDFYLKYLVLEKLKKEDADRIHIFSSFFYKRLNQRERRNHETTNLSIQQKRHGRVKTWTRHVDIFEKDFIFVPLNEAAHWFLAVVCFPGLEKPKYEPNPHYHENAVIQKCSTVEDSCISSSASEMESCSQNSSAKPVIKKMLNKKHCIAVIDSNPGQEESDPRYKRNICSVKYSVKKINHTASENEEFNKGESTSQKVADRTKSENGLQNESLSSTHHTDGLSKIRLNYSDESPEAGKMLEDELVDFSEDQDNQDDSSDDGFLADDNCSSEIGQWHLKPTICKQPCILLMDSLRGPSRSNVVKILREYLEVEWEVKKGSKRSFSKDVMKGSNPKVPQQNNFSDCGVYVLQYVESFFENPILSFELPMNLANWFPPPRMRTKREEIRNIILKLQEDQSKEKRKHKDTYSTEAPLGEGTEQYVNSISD
SENP8 block-1 = inhibitors of human SENP8 protease; Q96LD8; recombinant SENP8, Nedd8 substrate fluorescence; inhibition, % at 20 µM; 360,000 compounds, 0.64% hits; AID 602440; in the data active = inhibition mostly above about 40%, no sharp cut-off; inactive = mostly below about 27%
Target sequence (Q96LD8 whole entry, looked up): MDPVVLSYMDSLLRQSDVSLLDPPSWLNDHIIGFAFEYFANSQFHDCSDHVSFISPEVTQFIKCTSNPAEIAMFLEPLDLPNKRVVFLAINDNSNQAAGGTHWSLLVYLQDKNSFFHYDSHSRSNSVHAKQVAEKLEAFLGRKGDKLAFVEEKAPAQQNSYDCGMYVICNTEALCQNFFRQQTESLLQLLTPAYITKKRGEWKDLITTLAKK
SENP8 block-2 = blocks the human protease SENP8; Q96LD8; purified SENP8, Z-RLRGG-aminoluciferin cleavage, luminescence; inhibition, % at 10 µM; 330,000 compounds, 1.2% hits; in the data active = inhibition above about 50%
SENP1 FRET inh = blocks the human SENP1 SUMO protease catalytic domain; 360,000 compounds, 0.21% hits; recombinant SENP1 catalytic domain, CyPet-SUMO1-YPet FRET cleavage; Q9P0U3; inhibition, % at 10 µM;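 active = inhibition at least 30% at 10 µM, raw YFP signal under a set limit, fluorescence ratio 0.5 to 1.5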;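 note: 0% = enzyme with DMSO and 100% = no enzyme wells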
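Test system: human SENP1 catalytic domain; medium: Tris pH 8 buffer plus EDTA, NaCl, BME, BSA, NP40, catalase; incubation: 50 min reaction at room temperature; technique: FRET, CFP and YFP emission; controls: no-enzyme low control and enzyme-plus-DMSO high control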
Platelet DG rel = platelet dense granule release activity; human platelet-rich plasma, SFLLRN dense granule ATP release, luminescence; AID 1663; 300,000 compounds, 0.22% hits; inhibition, %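 (compounds screened at 7.5 µM in platelet-rich plasma)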;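 active = mean replicate score, as percent of positive control, at or above 50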
SENP8 conf = human SENP8 inhibition, confirmed; shares compounds with SENP7 block; Recombinant SENP8, Z-RLRGG-aminoluciferin luminescence, 60 min; inhibition, % at 12.5 µM; 6,200 compounds, 40% hits;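 active = mean inhibition across replicates above about 50%, limit read from the data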
SENP6 confirm = confirmation of human SENP6 protease inhibitors | 6,200 compounds, 58% hits | inhibition, % at 12.5 µM | shares compounds with SENP7 block | recombinant SENP6, Z-RLRGG-aminoluciferin luminescence
SENP7 confirm = confirmation of human SENP7 protease inhibitors; inhibition, % at 12.5 µM; 6,200 compounds, 69% hits; AID 488917; recombinant SENP7, Z-RLRGG-aminoluciferin luminescence, 40 min; shares compounds with SENP7 block
Casp3 SENP sel = caspase-3 inhibition (SENP selectivity assay) | 6,200 compounds, 60% hits | purified caspase-3, Z-DEVD-aminoluciferin luminescence, 60 min | inhibition, % at 12.5 µM | shares compounds with SENP7 block | AID 488918;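 active = mean inhibition above about 50%, limit read from the data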;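 note: plate controls were enzyme with DMSO for no effect and wells without caspase-3 for full effect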
SENP luc ctr = counter-screen for SENP inhibitors: luminescence interference | shares compounds with SENP7 block | Pre-incubated SENP8/Z-RLRGG-aminoluciferin, luciferase luminescence interference | inhibition, % at 12.5 µM | 6,200 compounds, 39% hits;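 active = mean inhibition above about 50% when retested at one dose, limit read from the data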;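 note: plate controls were DMSO wells with completed reaction for no effect and substrate without enzyme for full effect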
* = called active by the depositor; · = not tested or not shown.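 Rule for the calls, unless noted: active = mean inhibition above about 50% in the one-dose retest (limit read from the data); inactive = the rest.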

SMILES | SENP7 block | SENP6 block | SENP8 block-1 | SENP8 block-2 | SENP1 FRET inh | Platelet DG rel | SENP8 conf | SENP6 confirm | SENP7 confirm | Casp3 SENP sel | SENP luc ctr
C=CCC1CCCCC12NC(=O)N(c1ccccc1)N2 (centres undefined) | 1 | 2 | 18 | 1 | -2 | 5 | · | · | · | · | ·
CCOC(=O)c1oc2cccc(OC(C)=O)c2c1C | 14 | 43 | 20 | 29 | 3 | -5 | · | · | · | · | ·
O=C(O/N=C/C1=C(Cl)c2ccccc2CC1)c1ccc(F)cc1 | 64* | -15 | -2 | -11 | 4 | -1 | 10 | 13 | 17 | 31 | 2
COc1cc(/C=N/O)ccc1OCc1ccccc1Cl | 50* | 67* | 8 | 41 | 0 | 4 | 43 | 55* | 79* | 33 | 59*
COc1cccc2c1cc1c(=O)n(CC(=O)NCCCN3CCN(C)CC3)nc(C)n12 | -1 | 5 | -329 | 1 | 0 | -1 | · | · | · | · | ·
O=C(Nc1ncccc1O)c1ccc(OCC2CCCO2)cc1 (centres undefined) | 51* | 45 | -2 | 21 | 1 | 31 | 44 | 42 | 77* | 82* | 49
Cc1cc2ncc(-c3cccs3)nc2cc1C | 98* | 94* | -264 | 96* | -3 | 29 | 66* | 77* | 67* | 86* | 37
O=C(Oc1ccc2c(c1)OCO2)c1ccc(F)cc1Cl | 88* | 91* | 8 | 75* | 3 | 2 | 73* | 84* | 97* | 77* | 75*
C=C[C@@H]1c2cc(C)ccc2N(S(=O)(=O)c2ccc(C)cc2)[C@H](c2ccc(OC(C)=O)cc2)C1(C#N)C#N | -1 | -4 | -2 | 9 | 1 | · | · | · | · | · | ·
COc1cccc(NC(=O)Nc2ccccc2C(N)=O)c1 | 82* | 74* | -46 | 61* | 2 | 13 | 70* | 68* | 90* | 85* | 77*
COc1ccc(COC(=O)c2c(C)nn(-c3ccccc3)c2Cl)cc1 | 18 | 61* | 6 | 30 | 3 | -4 | 29 | 32 | 54* | 30 | 15
COc1ccc(-c2nnc(-c3cccs3)o2)cc1OC | 68* | 63* | -318 | 45 | 2 | 10 | 58* | 56* | 86* | 81* | 20
Cc1ccc(-c2cc3nc(C)cc(NCc4ccco4)n3n2)cc1 | 92* | 81* | -329 | 74* | -30 | 20 | 46 | 38 | 61* | 63* | 38
Cc1cccc(NC(=O)Nc2cccc3ccccc23)c1 | -5 | -7 | -117 | -1 | 2 | -8 | · | · | · | · | ·
CC(C)C1N(c2ccccc2)C(N)=C(C#N)C1(C#N)C#N (centres undefined) | 8 | -11 | 9 | 2 | 2 | 1 | · | · | · | · | ·
COc1cc(CN(CC2CCCO2)C(=O)c2ccco2)cc(OC)c1OC (centres undefined) | -4 | 1 | 3 | -3 | 1 | -2 | · | · | · | · | ·
Brc1ccccc1-n1nnc(-c2ccnc3ccccc23)n1 | -6 | -13 | 11 | -14 | 0 | -1 | · | · | · | · | ·
COc1ccc(-n2nc3cc(N)c(Br)cc3n2)cc1 | 67* | 84* | -358 | 74* | -22 | 1 | 26 | 67* | 89* | 36 | 8
CN(C)S(=O)(=O)Oc1cccc(C(=O)Nc2cccc(Cl)c2)c1 | 89* | 51* | 10 | 76* | 1 | -1 | 85* | 85* | 97* | 69* | 75*
COc1ccccc1C1Nc2cccc3cccc(c23)N1 | 13 | 60* | -178 | 31 | -2 | -9 | 15 | 12 | 3 | -2 | -3
O=C(Cc1ccccc1)c1ccc2c(c1)OCCO2 | 69* | 73* | 3 | 71* | 0 | 23 | 70* | 65* | 91* | 78* | 76*
COc1ccc(-c2csc(NC(=O)c3ccco3)n2)cc1 | 25 | 56* | -55 | 28 | -4 | 0 | 43 | 38 | 75* | 32 | 30
CC(=O)Nc1nc(C=C(Cl)Cl)cs1 | 0 | -2 | 18 | 2 | -7 | 10 | · | · | · | · | ·
O=C(OCC(=O)N1CCCC1=O)C1CCN(S(=O)(=O)c2c(Cl)cccc2Cl)CC1 | -4 | -5 | 0 | -1 | 1 | 0 | · | · | · | · | ·
O=C(Nc1ccc(N2CCCC2)c(Cl)c1)c1cccs1 | 49 | 26 | -7 | 58* | -1 | 7 | 79* | 74* | 92* | 70* | 62*
SMILES | SENP7 block | SENP6 block | SENP8 block-1 | SENP8 block-2 | SENP1 FRET inh | Platelet DG rel | SENP8 conf | SENP6 confirm | SENP7 confirm | Casp3 SENP sel | SENP luc ctr
Cn1cccc1-c1nc2ccc([N+](=O)[O-])cc2[nH]1 | 58* | 62* | -10 | 46 | 9 | 5 | 51* | 52* | 85* | 62* | 62*
COC(=O)C1=C(C(=O)OC)C2C=CC1C1C(OC(C)=O)C(OC(C)=O)C21 (centres undefined) | · | · | 14 | · | 0 | · | · | · | · | · | ·
CC(=O)Nc1nc(SCc2ccc(Cl)cc2Cl)n[nH]1 | -5 | -2 | 9 | -10 | 1 | -5 | · | · | · | · | ·
CC1=NN(C(N)=S)C(=O)C1N=Nc1ccc(C)cc1C (centres undefined) | 68* | 92* | · | 81* | · | -21 | 41 | 58* | 70* | 68* | 29
O=C(Nc1ccc(F)c(Cl)c1)c1ccc2c(=O)n3c(nc2c1)CCCCC3 | 69* | 76* | 17 | 28 | 0 | -6 | 14 | 60* | 91* | 62* | 13
CC(=O)Nc1cc2ccccc2oc1=O | -2 | -24 | -62 | -11 | 1 | -4 | · | · | · | · | ·
CCCNC(=O)C1(C)CCCN(C(=O)c2sccc2C)C1 (centres undefined) | · | · | 12 | · | 4 | · | · | · | · | · | ·
O=C(Nc1nc(-c2cc(F)ccc2F)cs1)c1ccccn1 | -10 | -37 | -26 | -7 | -3 | -15 | · | · | · | · | ·
COc1ccccc1/C=N/NC(=O)c1ccc(Cn2nc([N+](=O)[O-])cc2C)cc1 | 1 | -10 | -16 | 3 | 1 | 11 | · | · | · | · | ·
Cc1ccccc1NC(=O)c1ccc2ccccc2c1 | 32 | 25 | -2 | 4 | 3 | -1 | · | · | · | · | ·
CC(=O)c1cccc(-c2ccc3c(=O)[nH]c(Nc4ccccc4)cc3c2)c1 | 95* | 99* | 6 | 97* | -47 | 7 | 95* | 97* | 95* | 97* | 16
O=C1NCCCC1C(=O)N/N=C/c1ccc([N+](=O)[O-])cc1 (centres undefined) | -1 | -1 | 13 | -4 | 3 | -2 | · | · | · | · | ·

Screening data (PubChem)
